Experimental data published in ChEMBL document CHEMBL4321807, “Cyanine-Gemcitabine Conjugates as Targeted Theranostic Agents for Glioblastoma Tumor Cells” (J Med Chem, 2019).
Each block holds one compound with its values, some of them ahead of it. The source made the active and inactive calls. The rule behind the calls is not given here.

Legend:
[1] = Drug localization in mitochondria of human U87 cells at 20 uM incubated for 45 mins by Mitotracker staining-based confocal fluorescence microscopy; type: ADME; conditions: u-87mg atcc, 0.75 h
Procedure, shortened: (§1)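 U87 cells seeded at 10 000/well in imaging chambers and left overnight. Exposed to 20 μM compound in FluoroBrite DMEM for 45 min at 37 °C, then washed with HBSS. Stained 15 min with LysoTracker (1:10 000) or MitoTracker (1:15 000), plus NucBlue nuclear stain. Imaged live by confocal microscopy at 60×, dye excited at 633 nm. Colocalization scored by Pearson's correlation coefficient.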

[2] = Drug localization in lysosome of human U87 cells at 20 uM incubated for 45 mins by Lysotracker staining-based confocal fluorescence microscopy; type: ADME; conditions: u-87mg atcc, 0.75 h; procedure, shortened: as §1
[3] = tested on: U-87 MG; test: Cytotoxicity against human U87 cells assessed as reduction in cell viability at 0.001 to 10 uM incubated for 72 hrs by AlamarBlue assay; type: functional, cell-based; conditions: U-87MG ATCC
Procedure, shortened: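 U87 cells, grown in DMEM/F12 with 10% FBS, seeded at 5000/well and left overnight. Compounds added in protein-free hybridoma medium (PFHM II) to final 0.001–10 μM and incubated 72 h at 37 °C. Viability read by AlamarBlue, 2 h, fluorescence Ex/Em 560/590 nm. IC50 taken relative to the lowest concentration beyond which no further cell death occurs.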

[4] = tested on: U-87 MG; test: Antitumor activity against luciferase and RFP reporter expressing human U87 cells xenografted in Fox1nu mouse assessed as decrease in tumor burden at 10 mg/kg, iv administered at day 4 and day 8 post inoculation and six injections weekly measured after 5 weeks by bioluminescence imaging analysis; type: functional, organism-based; conditions: U-87MG ATCC
[5] = Drug metabolism in mouse serum assessed as 2-((E)-2-((E)-2-((2-Carboxyethyl)thio)-3-(2-((E)-1-(5-carboxypentyl)-3,3-dimethylindolin-2-ylidene)ethylidene)cyclohex-1-en-1-yl)vinyl)-1-(5-carboxypentyl)-3,3-dimethyl-3H-indol-1-ium chloride formation at 50 uM in presence of protease and phosphatase by HPLC analysis; type: ADME, cell-free
Procedure, shortened: (§2)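 Compound at 50 μM in commercial mouse serum at 37 °C. Followed by C4 HPLC with 780 nm absorbance; the metabolite was identified by MS and by coelution with a synthesized standard. Variant conditions: protease/phosphatase inhibitor cocktail premixed at 10% in serum, or incubation at low temperature.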

[6] = Drug uptake in small intestine of Fox1nu mouse xenografted with luciferase and RFP reporter expressing human U87 cells assessed as decrease in drug residual at 10 mg/kg, iv measured after 2 hrs post drug administration by fluorescence imaging analysis; type: ADME, organism-based, U-87MG ATCC; conditions: in vivo
Procedure, shortened: (§3)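 Xenograft mice carried subcutaneous U87-RFP-LUC flank tumors. Each received 10 mg/kg by retro-orbital i.v. injection in vehicle (2% DMSO, 9% ethanol, 9% BSA in PBS). Whole-body NIR fluorescence (ex 745/em 840 nm, radiant efficiency) imaged on IVIS under isoflurane at set times after injection. For organ signal, tumor and organs were dissected and imaged ex vivo.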

[7] = Drug uptake in lung of Fox1nu mouse xenografted with luciferase and RFP reporter expressing human U87 cells at 10 mg/kg, iv measured after 2 hrs post drug administration by fluorescence imaging analysis; type: ADME, organism-based, U-87MG ATCC; conditions: in vivo; procedure, shortened: as §3
[8] = Drug uptake in tumor of Fox1nu mouse xenografted with luciferase and RFP reporter expressing human U87 cells at 10 mg/kg, iv measured after 2 days post drug administration by fluorescence imaging analysis; type: ADME, organism-based, Neoplasm, U-87MG ATCC; conditions: in vivo, 48 h; procedure, shortened: as §3
[9] = tested on: LN-229; test: Cytotoxicity against human LN229 cells assessed as reduction in cell viability at 0.0001 to 10 uM incubated for 72 hrs by AlamarBlue assay; type: functional, cell-based
Procedure, shortened: (§4)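 LN18 and LN229 cells in DMEM with 5% FBS; HEK293 in DMEM/F12 with 10% FBS. Seeded at 2500/well and left overnight. Compounds added in PFHM II to final 0.0001–10 μM for 72 h. Viability by AlamarBlue, fluorescence Ex/Em 560/590 nm.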

[10] = tested on: LN-18; test: Cytotoxicity against human LN18 cells assessed as reduction in cell viability at 0.0001 to 10 uM incubated for 72 hrs by AlamarBlue assay; type: functional, cell-based; procedure, shortened: as §4
[11] = Drug uptake in kidney of Fox1nu mouse xenografted with luciferase and RFP reporter expressing human U87 cells at 10 mg/kg, iv measured after 2 hrs post drug administration by fluorescence imaging analysis; type: ADME, organism-based, U-87MG ATCC; conditions: in vivo; procedure, shortened: as §3
[12] = Drug uptake in Fox1nu mouse xenografted with luciferase and RFP reporter expressing human U87 cells assessed as increase in fluorescence signal in tumor at 10 mg/kg, iv measured after 30 mins post drug administration by fluorescence imaging analysis; type: ADME, organism-based; conditions: in vivo, 0.5 h; procedure, shortened: as §3
[13] = Drug uptake in tumor of Fox1nu mouse xenografted with luciferase and RFP reporter expressing human U87 cells at 10 mg/kg, iv measured after 2 hrs post drug administration by fluorescence imaging analysis; type: ADME, organism-based, Neoplasm, U-87MG ATCC; conditions: in vivo; procedure, shortened: as §3
[14] = Time taken for drug metabolism in mouse serum at 50 uM by HPLC analysis; type: ADME, cell-free; procedure, shortened: as §2
[15] = Drug uptake in kidney of Fox1nu mouse xenografted with luciferase and RFP reporter expressing human U87 cells at 10 mg/kg, iv measured after 2 days post drug administration by fluorescence imaging analysis; type: ADME, organism-based, U-87MG ATCC; conditions: in vivo, 48 h; procedure, shortened: as §3
[16] = Toxicity in […] mouse xenografted with luciferase and RFP reporter expressing human U87 cells assessed as effect on body weight at 10 mg/kg, iv administered at day 4 and day 8 post inoculation and six injections weekly measured after 5 weeks; type: organism-based; conditions: in vivo, 840 h
[17] = Drug uptake in liver of Fox1nu mouse xenografted with luciferase and RFP reporter expressing human U87 cells at 10 mg/kg, iv measured after 2 hrs post drug administration by fluorescence imaging analysis; type: ADME, organism-based, U-87MG ATCC; conditions: in vivo; procedure, shortened: as §3
[18] = Drug metabolism in mouse serum assessed as 2-((E)-2-((E)-2-((2-Carboxyethyl)thio)-3-(2-((E)-1-(5-carboxypentyl)-3,3-dimethylindolin-2-ylidene)ethylidene)cyclohex-1-en-1-yl)vinyl)-1-(5-carboxypentyl)-3,3-dimethyl-3H-indol-1-ium chloride formation at 50 uM by HPLC analysis; type: ADME, cell-free; procedure, shortened: as §2
[19] = Drug uptake in Fox1nu mouse xenografted with luciferase and RFP reporter expressing human U87 cells assessed as increase in fluorescence signal in liver at 10 mg/kg, iv measured after 30 mins post drug administration by fluorescence imaging analysis; type: ADME, organism-based; conditions: in vivo, 0.5 h; procedure, shortened: as §3
[20] = Drug metabolism in mouse serum assessed as 2-((E)-2-((E)-2-((2-Carboxyethyl)thio)-3-(2-((E)-1-(5-carboxypentyl)-3,3-dimethylindolin-2-ylidene)ethylidene)cyclohex-1-en-1-yl)vinyl)-1-(5-carboxypentyl)-3,3-dimethyl-3H-indol-1-ium chloride formation at low temperature at 50 uM by HPLC analysis; type: ADME, cell-free; procedure, shortened: as §2
[21] = Drug uptake in Fox1nu mouse xenografted with luciferase and RFP reporter expressing human U87 cells assessed as increase in fluorescence signal in at retro-orbital vein at 10 mg/kg, iv measured after 30 mins post drug administration by fluorescence imaging analysis; type: ADME, organism-based; conditions: in vivo, 0.5 h; procedure, shortened: as §3
[22] = Drug uptake in liver of Fox1nu mouse xenografted with luciferase and RFP reporter expressing human U87 cells at 10 mg/kg, iv measured after 2 days post drug administration by fluorescence imaging analysis; type: ADME, organism-based, U-87MG ATCC; conditions: in vivo, 48 h; procedure, shortened: as §3
[23] = Drug uptake in large intestine of Fox1nu mouse xenografted with luciferase and RFP reporter expressing human U87 cells at 10 mg/kg, iv measured after 2 hrs post drug administration by fluorescence imaging analysis; type: ADME, organism-based, U-87MG ATCC; conditions: in vivo; procedure, shortened: as §3
[24] = tested on: U-87 MG; test: Cytotoxicity against human U87 cells assessed as reduction in cell viability incubated for 72 hrs by AlamarBlue assay; type: functional, cell-based, U-87MG ATCC
[25] = tested on: HEK293; test: Cytotoxicity against human HEK293 cells assessed as reduction in cell viability at 0.0001 to 10 uM incubated for 72 hrs by AlamarBlue assay; type: cell-based; conditions: hek293, 72 h; procedure, shortened: as §4
[26] = Drug uptake in Fox1nu mouse xenografted with luciferase and RFP reporter expressing human U87 cells assessed as decrease in drug residual at 10 mg/kg, iv measured at 144 hrs post drug administration by fluorescence imaging analysis relative to control; type: ADME, organism-based; conditions: in vivo; procedure, shortened: as §3
[27] = Half life of compound in human U87 tumor homogenate at 50 uM measured upto 72 hrs by HPLC analysis; type: ADME, U-87MG ATCC
Procedure, shortened: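 Tumor homogenate prepared from U87 xenograft tissue in RIPA buffer (on ice), clarified by centrifugation and 0.2 μm filtration. Compound at 50 μM incubated at 37 °C for up to 72 h. Samples run on analytical C4 HPLC (5–90% MeCN gradient, 0.1% TFA) with 780 nm absorbance. Peak area normalized over time.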

[28] = Half life in mouse serum at 50 uM incubated for 360 mins by HPLC analysis; type: ADME, cell-free; procedure, shortened: as §2
[29] = Drug uptake in Fox1nu mouse xenografted with luciferase and RFP reporter expressing human U87 cells assessed as decrease in drug residual at 10 mg/kg, iv measured […] post drug administration by fluorescence imaging analysis relative to control; type: ADME, organism-based; conditions: in vivo, 48 h, in the assay text read “48 hrs” for “24 hrs”; procedure, shortened: as §3
[30] = Half life in mouse serum; type: ADME, cell-free

- Drug uptake [1]: Active
- Drug uptake [2]: Active
SMILES: CC1(C)C(/C=C/C2=C(Cl)C(=C/C=C3/N(CCCCS(=O)(=O)O)c4ccccc4C3(C)C)/CCC2)=[N+](CCCCS(=O)(=O)O)c2ccccc21.[Cl-]

SMILES: CC1(C)C(/C=C/C2=C(SCCC(=O)Nc3ccn([C@H]4C[C@H](O)[C@@H](CO)O4)c(=O)n3)C(=C/C=C3/N(CCCCCC(=O)O)c4ccccc4C3(C)C)/CCC2)=[N+](CCCCCC(=O)O)c2ccccc21
- Activity [3]: Active

- Drug uptake [1]: Active
- Drug uptake [2]: Active
SMILES: CC1(C)C(/C=C/C2=C(Cl)C(=C/C=C3/N(CCCCCC(=O)O)c4ccccc4C3(C)C)/CCC2)=[N+](CCCCS(=O)(=O)O)c2ccccc21.[Cl-]

- Drug metabolism [5]: Metabolite_Notdetected
- Drug uptake [6]: Active
- Drug uptake [1]: Active
- Drug uptake [7]: Active
- Drug uptake [8]: Active
- Drug uptake [11]: Active
- Drug uptake [12]: Active
- Drug uptake [13]: Active
- Time [14]: 3 h
- Drug uptake [15]: Active
- Drug uptake [17]: Active
- Drug metabolism [18]: Metabolite_Detected
- Drug uptake [19]: Active
- Drug metabolism [20]: Metabolite_Notdetected
- Drug uptake [21]: Active
- Drug uptake [22]: Active
- Drug uptake [23]: Active
- Drug uptake [2]: Active
- fold change (FC) [26]: 100
- half-life at 50 µM [27]: 60 h
- half-life at 50 µM [28]: 1 h
- fold change (FC) [29]: 10
SMILES: CC1(C)C(/C=C/C2=C(SCCC(=O)Nc3ccn([C@@H]4O[C@H](CO)[C@@H](O)C4(F)F)c(=O)n3)C(=C/C=C3/N(CCCCCC(=O)O)c4ccccc4C3(C)C)/CCC2)=[N+](CCCCCC(=O)O)c2ccccc21.[Cl-]
- Activity [4]: Active
- Activity [9]: Active
- Activity [10]: Active
- Activity [16]: Non-Toxic
- IC50 [24]: 20.9 nM
- Activity [25]: Toxic

- Drug uptake [1]: Active
- half-life [30]: 0.6 h
- Drug uptake [2]: Active
SMILES: CC1(C)C(/C=C/C2=C(Cl)C(=C/C=C3/N(CCCCCC(=O)O)c4ccccc4C3(C)C)/CCC2)=[N+](CCCCCC(=O)O)c2ccccc21.[Cl-]

SMILES: O=C(CCS)Nc1ccn([C@@H]2O[C@H](CO)[C@@H](O)C2(F)F)c(=O)n1
- IC50 [24]: 11 nM

- Drug uptake [1]: Active
- Drug uptake [2]: Active
SMILES: CCCN1/C(=C/C=C2\CCCC(/C=C/C3=[N+](CCC)c4ccccc4C3(C)C)=C2Cl)C(C)(C)c2ccccc21.[Cl-]
- IC50 [24]: 7100 nM
